Tests used:
[1] = target: T1, Epidermal growth factor receptor (Homo sapiens, UniProt P00533, L858R/T790M); test: Inhibition of N-terminal 6x-HIS-tagged human recombinant EGFR (696 to 1022 residues) L858R/T790M mutant expressed in Sf9 cells pre-incubated for 0 mins followed by 1 mM ATP addition by HTRF assay
Procedure, shortened: (§1)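 HTRF kinase assay on the EGFR L858R-T790M kinase domain at 1 mM ATP. Compound with either no preincubation or a 90 min enzyme/compound preincubation.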

[2] = target: T1, Epidermal growth factor receptor; test: Inhibition of N-terminal 6x-HIS-tagged human recombinant EGFR (696 to 1022 residues) L858R/T790M mutant expressed in Sf9 cells pre-incubated for 90 mins followed by 1 mM ATP addition by HTRF assay; procedure, shortened: as §1
[3] = Inhibition of EGFR E746 to A750 deletion mutant phosphorylation in human patient derived HCC827 cells incubated for 3 hrs by ELISA method; type: cell-based; conditions: HCC827, 3 h
Procedure, shortened: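 HCC827 cells plated at 7500/well in 5% FBS/RPMI and left overnight at 37 °C. Then 3 h with a 12-point compound dilution series, no EGF stimulation. Lysed in Triton/protease/phosphatase-inhibitor buffer. Phospho-EGFR (Y1173) read by sandwich ELISA: anti-EGFR capture, anti-phospho-EGFR, anti-rabbit-HRP, chemiluminescence. IC50 from at least duplicates.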

[4] = target: T1, Epidermal growth factor receptor; test: Inhibition of EGFR L858R/T790M mutant phosphorylation in human patient derived H1975 cells incubated for 3 hrs by ELISA method; type: cell-based
[5] = target: T2, Epidermal growth factor receptor (Homo sapiens, UniProt P00533, L858R); test: Inhibition of EGFR L858R mutant phosphorylation in human patient derived H3255 cells incubated for 3 hrs by ELISA method; type: cell-based
T2 sequence (P00533 25-1210 L858R limits assumed): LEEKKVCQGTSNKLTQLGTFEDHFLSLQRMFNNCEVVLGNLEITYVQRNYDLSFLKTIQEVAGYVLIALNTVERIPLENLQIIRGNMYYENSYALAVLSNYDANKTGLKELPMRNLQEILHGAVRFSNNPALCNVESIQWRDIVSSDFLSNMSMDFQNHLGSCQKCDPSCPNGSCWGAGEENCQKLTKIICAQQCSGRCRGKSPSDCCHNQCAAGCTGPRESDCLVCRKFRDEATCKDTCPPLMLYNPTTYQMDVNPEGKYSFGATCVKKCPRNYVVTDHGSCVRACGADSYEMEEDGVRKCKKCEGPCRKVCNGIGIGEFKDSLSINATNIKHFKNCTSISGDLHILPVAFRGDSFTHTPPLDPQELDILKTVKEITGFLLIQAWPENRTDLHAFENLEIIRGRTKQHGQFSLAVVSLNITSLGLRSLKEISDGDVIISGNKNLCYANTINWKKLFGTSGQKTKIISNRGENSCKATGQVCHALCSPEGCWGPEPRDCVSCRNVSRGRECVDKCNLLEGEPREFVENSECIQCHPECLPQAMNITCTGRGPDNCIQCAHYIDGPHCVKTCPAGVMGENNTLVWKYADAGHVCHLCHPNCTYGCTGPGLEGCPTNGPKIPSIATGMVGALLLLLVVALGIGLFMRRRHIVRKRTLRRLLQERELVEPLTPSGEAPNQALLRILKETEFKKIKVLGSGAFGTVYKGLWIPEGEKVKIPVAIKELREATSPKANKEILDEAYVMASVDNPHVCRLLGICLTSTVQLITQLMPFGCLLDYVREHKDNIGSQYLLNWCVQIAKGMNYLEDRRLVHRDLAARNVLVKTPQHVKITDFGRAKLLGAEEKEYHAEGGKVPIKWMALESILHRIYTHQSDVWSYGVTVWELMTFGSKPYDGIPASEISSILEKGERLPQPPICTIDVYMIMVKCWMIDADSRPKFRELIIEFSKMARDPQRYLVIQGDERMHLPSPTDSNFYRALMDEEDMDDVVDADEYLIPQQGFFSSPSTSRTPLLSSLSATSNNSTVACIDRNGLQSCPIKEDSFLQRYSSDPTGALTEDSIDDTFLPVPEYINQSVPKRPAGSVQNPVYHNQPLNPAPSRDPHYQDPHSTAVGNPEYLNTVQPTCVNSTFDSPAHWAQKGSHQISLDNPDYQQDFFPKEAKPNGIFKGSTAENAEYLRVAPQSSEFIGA

[6] = target: T3, Epidermal growth factor receptor (Homo sapiens, UniProt P00533); test: Inhibition of wild type EGFR phosphorylation in human HaCaT cells incubated for 3 hrs by ELISA method; type: cell-based
T3 sequence (P00533 whole entry): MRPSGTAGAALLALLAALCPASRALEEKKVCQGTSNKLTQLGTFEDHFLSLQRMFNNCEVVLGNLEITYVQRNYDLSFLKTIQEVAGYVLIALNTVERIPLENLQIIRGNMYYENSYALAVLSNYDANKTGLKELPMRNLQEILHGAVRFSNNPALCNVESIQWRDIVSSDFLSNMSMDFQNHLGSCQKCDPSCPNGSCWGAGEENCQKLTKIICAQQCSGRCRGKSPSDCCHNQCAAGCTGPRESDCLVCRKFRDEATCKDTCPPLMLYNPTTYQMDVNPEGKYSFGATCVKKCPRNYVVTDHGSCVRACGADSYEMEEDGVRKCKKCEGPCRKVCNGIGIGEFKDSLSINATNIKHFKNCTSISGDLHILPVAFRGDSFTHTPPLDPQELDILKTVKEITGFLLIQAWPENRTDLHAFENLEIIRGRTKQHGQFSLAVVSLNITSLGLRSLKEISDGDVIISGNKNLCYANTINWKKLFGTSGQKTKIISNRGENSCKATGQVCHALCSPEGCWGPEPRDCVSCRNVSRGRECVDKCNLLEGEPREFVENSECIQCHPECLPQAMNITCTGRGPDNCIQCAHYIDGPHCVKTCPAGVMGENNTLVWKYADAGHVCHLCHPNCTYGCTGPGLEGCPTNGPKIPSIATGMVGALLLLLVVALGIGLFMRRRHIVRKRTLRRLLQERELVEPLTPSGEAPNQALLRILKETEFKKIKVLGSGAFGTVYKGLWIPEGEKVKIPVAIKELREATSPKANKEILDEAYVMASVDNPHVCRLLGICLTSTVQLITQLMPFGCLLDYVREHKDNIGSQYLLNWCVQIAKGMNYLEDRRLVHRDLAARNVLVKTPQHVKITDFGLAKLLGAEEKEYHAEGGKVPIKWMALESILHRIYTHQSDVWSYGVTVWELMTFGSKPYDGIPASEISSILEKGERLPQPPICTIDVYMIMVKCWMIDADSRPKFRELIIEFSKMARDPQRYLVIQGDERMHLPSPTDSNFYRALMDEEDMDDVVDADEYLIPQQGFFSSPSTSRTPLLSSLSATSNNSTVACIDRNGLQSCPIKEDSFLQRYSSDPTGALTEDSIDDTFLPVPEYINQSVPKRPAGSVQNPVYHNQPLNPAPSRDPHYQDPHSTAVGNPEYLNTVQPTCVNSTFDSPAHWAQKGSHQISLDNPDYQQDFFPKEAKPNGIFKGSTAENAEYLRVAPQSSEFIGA

[7] = Glutathione reactivity assessed as GSH adduct formation incubated for 1 hr using 10 mM glutathione
Procedure, shortened: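 Compound incubated 1 h with 10 mM glutathione; GSH adduct formation measured.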

[8] = target: T1, Epidermal growth factor receptor; test: Inhibition of N-terminal 6x-HIS-tagged human recombinant EGFR (696 to 1022 residues) L858R/T790M mutant expressed in Sf9 cells pre-incubated for 90 mins followed by 10 uM ATP addition by HTRF assay
[9] = target: T2, Epidermal growth factor receptor; test: Inhibition of N-terminal 6x-HIS-tagged human recombinant EGFR (696 to 1022 residues) L858R mutant expressed in Sf9 cells pre-incubated for 90 mins followed by 10 uM ATP addition by HTRF assay
[10] = target: T3, Epidermal growth factor receptor; test: Inhibition of N-terminal 6x-HIS-tagged wild type human recombinant EGFR (696 to 1022 residues) expressed in Sf9 cells pre-incubated for 90 mins followed by 10 uM ATP addition by HTRF assay

T1 sequence (P00533 25-1210 T790M/L858R limits assumed): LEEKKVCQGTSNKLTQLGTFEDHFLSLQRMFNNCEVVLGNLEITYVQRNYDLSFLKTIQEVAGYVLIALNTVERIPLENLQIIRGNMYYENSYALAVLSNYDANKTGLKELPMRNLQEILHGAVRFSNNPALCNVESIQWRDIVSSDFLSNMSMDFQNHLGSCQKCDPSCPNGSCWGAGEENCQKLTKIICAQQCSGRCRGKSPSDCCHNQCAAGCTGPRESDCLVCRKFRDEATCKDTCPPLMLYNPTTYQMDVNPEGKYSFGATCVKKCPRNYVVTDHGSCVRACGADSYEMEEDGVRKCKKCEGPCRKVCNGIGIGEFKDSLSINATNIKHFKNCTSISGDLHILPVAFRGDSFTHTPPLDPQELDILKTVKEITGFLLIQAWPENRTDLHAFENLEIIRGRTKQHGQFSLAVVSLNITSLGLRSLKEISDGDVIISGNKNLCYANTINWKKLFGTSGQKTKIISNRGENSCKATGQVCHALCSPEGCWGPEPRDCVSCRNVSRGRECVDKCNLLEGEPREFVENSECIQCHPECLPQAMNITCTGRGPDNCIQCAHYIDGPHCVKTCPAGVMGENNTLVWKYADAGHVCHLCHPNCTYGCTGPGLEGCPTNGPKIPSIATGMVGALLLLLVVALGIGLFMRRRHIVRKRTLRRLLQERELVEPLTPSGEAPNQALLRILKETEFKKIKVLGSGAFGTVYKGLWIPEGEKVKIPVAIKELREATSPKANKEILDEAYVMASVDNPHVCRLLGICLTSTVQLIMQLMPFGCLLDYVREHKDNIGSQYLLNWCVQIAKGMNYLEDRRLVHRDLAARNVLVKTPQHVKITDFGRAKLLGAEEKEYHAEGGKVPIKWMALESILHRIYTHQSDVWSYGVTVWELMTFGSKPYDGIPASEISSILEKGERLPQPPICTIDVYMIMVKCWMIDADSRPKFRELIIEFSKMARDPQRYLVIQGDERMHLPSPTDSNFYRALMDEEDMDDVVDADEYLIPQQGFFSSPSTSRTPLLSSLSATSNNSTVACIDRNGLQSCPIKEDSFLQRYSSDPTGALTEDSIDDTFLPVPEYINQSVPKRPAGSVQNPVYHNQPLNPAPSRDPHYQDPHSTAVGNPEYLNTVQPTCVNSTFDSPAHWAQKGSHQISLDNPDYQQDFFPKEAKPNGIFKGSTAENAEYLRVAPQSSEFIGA

IC50 [1] [nM]	IC50 [2] [nM]	Compound	further results
> 50000	> 50000	C=CC(=O)N[C@H]1CCCC[C@H]1n1c(NC(=O)c2cccc(C(F)(F)F)c2)nc2cc(C)ccc21 (racemic)	
> 50000	> 50000	C=CC(=O)N[C@H]1CC[C@H](n2c(NC(=O)c3cccc(C(F)(F)F)c3)nc3cc(C)ccc32)CC1	
> 50000	6810	C=CC(=O)NC1CCC(n2c(NC(=O)c3cccc(C(F)(F)F)c3)nc3cc(C)ccc32)C1 (configuration not stated)	
> 50000	> 50000	C=CC(=O)N1CCC(n2c(NC(=O)c3cccc(C(F)(F)F)c3)nc3cc(C)ccc32)C1 (configuration not stated)	

Second part, the compound before the results:

Compound	IC50 [1] [nM]	IC50 [2] [nM]	further results
C=CC(=O)NCCn1c(NC(=O)c2cccc(C(F)(F)F)c2)nc2cc(C)ccc21	> 50000	> 50000	
C=CC(=O)Nc1cccc(Nc2nc(Nc3ccc(N4CCN(C(C)=O)CC4)cc3OC)ncc2C(F)(F)F)c1 [ROCILETINIB]			IC50 [3]: 9.5 nM
C=CC(=O)N1CCCC(n2c(NC(=O)c3cccc(C(F)(F)F)c3)nc3cc(C)ccc32)C1 (configuration not stated)	> 50000	20	IC50 [4]: 24.7 nM; IC50 [5]: 421 nM; IC50 [3]: 153 nM; IC50 [6]: > 10000 nM
Cc1cc(C(=O)Nc2nc3cccc(Cl)c3n2[C@@H]2CCCCN(C(=O)/C=C/CN(C)C)C2)ccn1			Drug metabolism [7]: < 5%
C=CC(=O)Nc1cccc(-n2c(NC(=O)c3cccc(C(F)(F)F)c3)nc3cc(C)ccc32)c1	> 50000	4	IC50 [4]: 135 nM; IC50 [5]: 1040 nM; IC50 [3]: 272 nM
Cc1cccc2c1nc(NC(=O)c1cccc(C(F)(F)F)c1)n2[C@H]1CC[C@H](O)CC1			IC50 [8]: 1370 nM; IC50 [9]: 11800 nM; IC50 [10]: > 50000 nM
C=CC(=O)N1CCCC(n2c(NC(=O)c3cccc(C(F)(F)F)c3)nc3cc(C)ccc32)CC1 (configuration not stated)	> 50000	> 50000	
O=C(Nc1nc2ccccc2n1[C@H]1CC[C@H](O)CC1)c1cccc(C(F)(F)F)c1			IC50 [8]: 260 nM; IC50 [9]: 2000 nM; IC50 [10]: > 50000 nM
C=CC(=O)N1CCC(n2c(NC(=O)c3cccc(C(F)(F)F)c3)nc3cc(C)ccc32)CC1	> 37700	16500	
C=CC(=O)NCCCn1c(NC(=O)c2cccc(C(F)(F)F)c2)nc2cc(C)ccc21	> 50000	50	IC50 [4]: 525 nM; IC50 [3]: 1650 nM
